# “Also recorded” adds a separate entry of the source.
# Tests used:
# rats of the CF1 strain = details: cited from earlier work
# [1] = test system: 48 h-old mwh+/+flr^3 larvae; test: Toxicity test; type: in vivo, Drosophila melanogaster; details: for % of non-viable larvae / No. of viable larvae ± SEM: 500 larvae
# 48 h-larvae mwh+/+flr^3 = test: Wing spot test; type: in vivo, Drosophila melanogaster; details: CrO3 0.025–2.5 mM
# Drosophila strain = details: chronic treatment, cited from earlier work
# [2] = test system: 48 h-larvae mwh +/+ flr^3; test: Wing spot test; type: in vivo, Drosophila melanogaster; details: for Total spots, statistical diagnosis / Small single spots (1-2 cells), statistical diagnosis: m = 2; for Total spots, statistical diagnosis / Large single spots (>cells), statistical diagnosis / Small single spots (1-2 cells), statistical diagnosis: vs negative control; for Large single spots (>cells), statistical diagnosis: m = 5
# In short: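 Crosses: mwh/mwh females × flr3/TM3,Bds males mated 2 h, eggs laid over 2 h. 48 h larvae were collected on 20% sucrose, washed in 24 ± 1 °C water, held 24 h in the dark on filter paper with PP-IX (0–69 mM in 5% sucrose), then fed CrO3 (0.025–2.5 mM) in instant medium, in triplicate. Non-Ser wings were scored at 40× for small (1–2 cells), large and twin spots. Frei–Würgler one-sided test, α=β=0.05, m multiplication factor.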
# [3] = test system: 48 h-old mwh +/+ flr^3 larvae; test: Wing spot test, PP-IX pretreatment then 20 Gy gamma rays; type: in vivo, Drosophila melanogaster; details: for Large single spots (>cells) per wing / Large single spots (>cells), number of spots / Small single spots (1-2 cells) per wing / Small single spots (1-2 cells), number of spots / Total spots per wing / Total spots, number of spots / Twin spots per wing / Twin spots, number of spots: 80 wings; for Small single spots (1-2 cells), statistical diagnosis / Total spots, statistical diagnosis: m = 2
# In short: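 48 h-old mwh/flr3 larvae were pretreated 24 h in the dark on filter paper with PP-IX (0, 0.69, 6.9, 69 mM in 5% sucrose). Each group was then split: one half received 20 Gy from a Co-60 source (dose rate up to 1259.44 Gy/h), the other stayed unirradiated. Larvae were reared on hydrated instant medium to eclosion. Wing spots were scored by SMART and analysed by Frei–Würgler statistics, m multiplication factor.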
# [4] = test system: somatic cells of Drosophila; details: PP-IX 69 mM, 24 h after administration, with 0.5 mM N-nitroso-N-ethylurea (ENU); cited from earlier work
# [5] = PP-IX 0.69 mM 24 h pretreatment alone, 120 wings
# [6] = PP-IX 6.9 mM 24 h pretreatment alone, 120 wings
# [7] = PP-IX 69 mM 24 h pretreatment alone, 160 wings
# [8] = PP-IX 0.69 mM 24 h pretreatment + 20 Gy gamma rays
# [9] = PP-IX 0.69 mM + 20 Gy gamma rays
# [10] = PP-IX 6.9 mM 24 h pretreatment + 20 Gy gamma rays
# [11] = PP-IX 6.9 mM + 20 Gy gamma rays
# [12] = PP-IX 69 mM 24 h pretreatment + 20 Gy gamma rays
# [13] = PP-IX 69 mM + 20 Gy gamma rays, m = 5
structure (smiles),measurement,setting,value
"C=CC1=C(C)c2cc3[nH]c(cc4nc(cc5[nH]c(cc1n2)c(C)c5CCC(=O)O)C(CCC(=O)O)=C4C)c(C)c3C=C [PP-IX, Protoporphyrin-IX]",Increase of catalase (CAT) activity,rats of the CF1 strain; after 2 h of administration,30%
same,Lipid peroxidation,rats of the CF1 strain,induced lipid peroxidation
same,Superoxide dismutase (SOD) enzyme,rats of the CF1 strain,increased 24 h after administration
same,% of non-viable larvae,[1]; PP-IX 0.69 mM,21%
same,No. of viable larvae ± SEM,[1]; PP-IX 0.69 mM,394 ± 1.7
same,% of non-viable larvae,[1]; PP-IX 6.9 mM,11%
same,No. of viable larvae ± SEM,[1]; PP-IX 6.9 mM,447 ± 0.6
same,Reduction of toxicity compared to control,"[1]; PP-IX 6.9 mM, not significantly",5%
same,% of non-viable larvae,[1]; PP-IX 69 mM,26%
same,No. of viable larvae ± SEM,[1]; PP-IX 69 mM,368 ± 0.5
same,Toxicity compared to the control,"[1]; PP-IX 0.69, 6.9, 69 mM (three concentrations tested)",nontoxic; also recorded: not toxic
same,Effect on genetic damage induced by CrO3,48 h-larvae mwh+/+flr^3; PP-IX 0.69 mM,significant decrease of damage in four of the five concentrations of CrO3 tested; also recorded: significantly reduced the genetic damage induced by all CrO3 concentrations tested
same,Effect on genetic damage induced by CrO3,48 h-larvae mwh+/+flr^3; PP-IX 6.9 mM,significantly decreased the frequency of damage induced by 2 and 2.5 mM of the mutagen
same,Effect on genetic damage induced by CrO3,48 h-larvae mwh+/+flr^3; PP-IX 69 mM,only reduced the damage induced by 2.5 mM
same,"Half life, Sod deficient strain",Drosophila strain; Sod deficient strain,half life was reduced
same,"Lifespan, wild strain",Drosophila strain; wild Drosophila strain,prolong the lifespan
same,Large single spots (>cells) per wing,[2]; [5],0.05 spots per wing
same,"Large single spots (>cells), number of spots",[2]; [5],6
same,Small single spots (1-2 cells) per wing,[2]; [5],0.33 spots per wing
same,"Small single spots (1-2 cells), number of spots",[2]; [5],40
same,Total spots per wing,[2]; [5],0.41 spots per wing
same,"Total spots, number of spots",[2]; [5],49
same,Twin spots per wing,[2]; [5],0.03 spots per wing
same,"Twin spots, number of spots",[2]; [5],3
same,"Total spots, statistical diagnosis",[2]; PP-IX 0.69 mM alone,−
same,"Large single spots (>cells), statistical diagnosis",[2]; PP-IX 0.69 mM alone,−
same,Large single spots (>cells) per wing,[2]; [6],0.05 spots per wing
same,"Large single spots (>cells), number of spots",[2]; [6],6
same,Small single spots (1-2 cells) per wing,[2]; [6],0.23 spots per wing
same,"Small single spots (1-2 cells), number of spots",[2]; [6],28
same,Total spots per wing,[2]; [6],0.28 spots per wing
same,"Total spots, number of spots",[2]; [6],34
same,Twin spots per wing,[2]; [6],0 spots per wing
same,"Twin spots, number of spots",[2]; [6],(0)
same,"Small single spots (1-2 cells), statistical diagnosis",[2]; PP-IX 6.9 mM alone,−
same,"Total spots, statistical diagnosis",[2]; PP-IX 6.9 mM alone,−
same,"Large single spots (>cells), statistical diagnosis",[2]; PP-IX 6.9 mM alone,−
same,Large single spots (>cells) per wing,[2]; [7],0.14 spots per wing
same,"Large single spots (>cells), number of spots",[2]; [7],23
same,Small single spots (1-2 cells) per wing,[2]; [7],0.51 spots per wing
same,"Small single spots (1-2 cells), number of spots",[2]; [7],81
same,Total spots per wing,[2]; [7],0.66 spots per wing
same,"Total spots, number of spots",[2]; [7],106
same,Twin spots per wing,[2]; [7],0.01 spots per wing
same,"Twin spots, number of spots",[2]; [7],2
same,Effect of PP-IX alone on basal mutation frequency,[2]; PP-IX 69 mM alone,doubled the basal mutation frequency
same,"Small single spots (1-2 cells), statistical diagnosis",[2]; PP-IX 69 mM alone,+
same,"Total spots, statistical diagnosis",[2]; PP-IX 69 mM alone,+
same,"Large single spots (>cells), statistical diagnosis",[2]; PP-IX 69 mM alone,−
same,Mutagenicity of PP-IX alone,"[2]; PP-IX 69 mM, damage comparable with 0.25 mM of CrO3",mutagenic
same,Induction of genetic damage by PP-IX alone,[2]; PP-IX 0.69 and 6.9 mM,did not induce genetic damage
same,Large single spots (>cells) per wing,[3]; [8],1.16 spots per wing
same,"Large single spots (>cells), number of spots",[3]; [8],93
same,Small single spots (1-2 cells) per wing,[3]; [8],0.82 spots per wing
same,"Small single spots (1-2 cells), number of spots",[3]; [8],66
same,Total spots per wing,[3]; [8],2.07 spots per wing
same,"Total spots, number of spots",[3]; [8],166
same,Twin spots per wing,[3]; [8],0.08 spots per wing
same,"Twin spots, number of spots",[3]; [8],7
same,"Small single spots (1-2 cells), statistical diagnosis",[3]; [9],−
same,"Total spots, statistical diagnosis",[3]; [9],−
same,"Twin spots, statistical diagnosis","[3]; PP-IX 0.69 mM + 20 Gy gamma rays, m = 5",−
same,Large single spots (>cells) per wing,[3]; [10],1.84 spots per wing
same,"Large single spots (>cells), number of spots",[3]; [10],147
same,Small single spots (1-2 cells) per wing,[3]; [10],0.69 spots per wing
same,"Small single spots (1-2 cells), number of spots",[3]; [10],55
same,Total spots per wing,[3]; [10],2.67 spots per wing
same,"Total spots, number of spots",[3]; [10],214
same,Twin spots per wing,[3]; [10],0.15 spots per wing
same,"Twin spots, number of spots",[3]; [10],12
same,"Small single spots (1-2 cells), statistical diagnosis",[3]; [11],−
same,"Total spots, statistical diagnosis",[3]; [11],−
same,"Twin spots, statistical diagnosis","[3]; PP-IX 6.9 mM + 20 Gy gamma rays, m = 5",−
same,Large single spots (>cells) per wing,[3]; [12],1.52 spots per wing
same,"Large single spots (>cells), number of spots",[3]; [12],122
same,Small single spots (1-2 cells) per wing,[3]; [12],1.16 spots per wing
same,"Small single spots (1-2 cells), number of spots",[3]; [12],93
same,Total spots per wing,[3]; [12],2.76 spots per wing
same,"Total spots, number of spots",[3]; [12],221
same,Twin spots per wing,[3]; [12],0.07 spots per wing
same,"Twin spots, number of spots",[3]; [12],6
same,"Small single spots (1-2 cells), statistical diagnosis",[3]; PP-IX 69 mM + 20 Gy gamma rays,−
same,"Total spots, statistical diagnosis",[3]; PP-IX 69 mM + 20 Gy gamma rays,−
same,"Large single spots (>cells), statistical diagnosis",[3]; [13],−
same,"Twin spots, statistical diagnosis",[3]; [13],−
same,Effect on damage induced by gamma rays,"[3]; PP-IX all tested concentrations, 20 Gy",no effect; also recorded: Absence of an inhibitor effect
same,Mutagenicity in combination with ENU,[4],mutagenic
